{"source": "ChEMBL document CHEMBL1122179", "about": "“1-(alkylamino)isochromans: hypotensives with peripheral and central activities” (J Med Chem, 1982)", "key": {"[1]": {"system": "Rattus norvegicus", "experiment": "Mean arterial pressure of compound was measured in anesthetized rats at 60 min", "format": "functional, Artery", "outline": "(§1)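 Female Sprague-Dawley rats (200–300 g), anesthetized iv with α-chloralose (40 mg/kg), urethane (40 mg/kg) and pentobarbital (15 mg/kg). Carotid artery catheter for blood pressure and heart rate, jugular vein for drugs. Test agent given at 1.0 mg/kg iv in 0.1 M citric acid (1 mg/mL). Pressor responses to iv norepinephrine 0.1 μg/kg, phenylephrine 2.5 μg/kg and angiotensin I 0.1 μg/kg were taken before and 15, 30, 45 and 60 min after dosing. Mean ± SEM.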"}, "[2]": {"system": "Rattus norvegicus", "experiment": "Pressor effects of intravenous phenylephrine (2.5 ug/kg) was measured in anesthetized rats at 0 min.", "format": "functional", "outline": "as §1"}, "[3]": {"system": "Rattus norvegicus", "experiment": "Heart rate of compound was measured in anesthetized rats at 0 min.", "format": "functional", "outline": "as §1"}, "[4]": {"system": "Rattus norvegicus", "experiment": "Delta BP refers to oral hypotensive activity of compound which is evaluated at 4 hr and 24 hr in restrained, normotensive conscious rats at a dose of 15 mg/kg; -20/-18", "format": "functional", "outline": "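Female Sprague-Dawley rats, normotensive, restrained in a towel. Blood pressure was read directly via chronic indwelling aortic cannulas exteriorized at the nape, before and 4 and 24 h after an oral dose suspended in carboxymethylcellulose (10 mL/kg). Values from two animals were averaged at each time; a mean change of at least 5 mmHg was taken as significant (p < 0.05).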"}, "[5]": {"system": "Rattus norvegicus", "experiment": "Pressor effects of intravenous phenylephrine (2.5 ug/kg) was measured in anesthetized rats at 60 min.", "format": "functional", "outline": "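Female Sprague–Dawley rats (200–300 g) anesthetized iv with α-chloralose 40 mg/kg, urethane 40 mg/kg and pentobarbital 15 mg/kg. Carotid artery catheterized for blood pressure, jugular vein for drugs. Pressor response to iv phenylephrine 2.5 µg/kg measured before and 15, 30, 45, 60 min after 1.0 mg/kg iv test drug dissolved in 0.1 M citric acid (1 mg/mL). Mean ± SEM.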"}, "[6]": {"target": "T1, Adrenergic receptor alpha-2 (Rattus norvegicus, UniProt P22086+P19328+P22909)", "T1 sequence (P22086 whole entry)": "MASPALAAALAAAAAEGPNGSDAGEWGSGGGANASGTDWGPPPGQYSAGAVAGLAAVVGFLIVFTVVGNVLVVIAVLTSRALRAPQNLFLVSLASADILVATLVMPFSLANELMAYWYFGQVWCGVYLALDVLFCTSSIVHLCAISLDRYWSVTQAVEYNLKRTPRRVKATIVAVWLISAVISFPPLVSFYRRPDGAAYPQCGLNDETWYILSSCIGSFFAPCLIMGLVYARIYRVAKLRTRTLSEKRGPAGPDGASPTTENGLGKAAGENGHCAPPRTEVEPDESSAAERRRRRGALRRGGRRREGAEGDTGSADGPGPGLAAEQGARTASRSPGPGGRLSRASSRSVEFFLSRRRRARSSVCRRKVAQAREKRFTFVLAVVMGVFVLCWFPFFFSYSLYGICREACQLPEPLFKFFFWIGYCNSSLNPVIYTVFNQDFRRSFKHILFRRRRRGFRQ", "T1 sequence (P19328 whole entry)": "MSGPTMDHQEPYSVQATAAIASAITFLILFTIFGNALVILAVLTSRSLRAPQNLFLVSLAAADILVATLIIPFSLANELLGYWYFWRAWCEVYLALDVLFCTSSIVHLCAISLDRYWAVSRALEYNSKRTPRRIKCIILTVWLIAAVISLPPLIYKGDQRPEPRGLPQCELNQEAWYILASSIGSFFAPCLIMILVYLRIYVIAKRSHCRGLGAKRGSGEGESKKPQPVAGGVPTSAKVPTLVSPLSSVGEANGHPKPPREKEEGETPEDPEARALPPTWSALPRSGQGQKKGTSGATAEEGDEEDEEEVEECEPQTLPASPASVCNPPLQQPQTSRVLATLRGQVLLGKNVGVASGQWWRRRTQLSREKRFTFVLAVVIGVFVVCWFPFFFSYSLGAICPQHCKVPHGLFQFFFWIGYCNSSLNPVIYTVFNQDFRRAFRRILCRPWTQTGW", "T1 sequence (P22909 whole entry)": "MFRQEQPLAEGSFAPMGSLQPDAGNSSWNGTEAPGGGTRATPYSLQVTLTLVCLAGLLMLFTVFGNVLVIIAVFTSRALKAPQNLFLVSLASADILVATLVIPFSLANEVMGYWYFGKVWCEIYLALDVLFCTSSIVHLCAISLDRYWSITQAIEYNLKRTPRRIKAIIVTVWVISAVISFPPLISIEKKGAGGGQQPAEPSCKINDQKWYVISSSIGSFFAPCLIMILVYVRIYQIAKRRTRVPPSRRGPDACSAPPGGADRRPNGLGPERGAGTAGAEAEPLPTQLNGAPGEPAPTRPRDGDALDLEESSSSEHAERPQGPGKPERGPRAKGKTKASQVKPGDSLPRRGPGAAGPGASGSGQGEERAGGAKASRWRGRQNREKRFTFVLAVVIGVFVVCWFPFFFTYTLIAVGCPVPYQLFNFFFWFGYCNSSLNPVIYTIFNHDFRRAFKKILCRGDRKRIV", "experiment": "Compound was tested for the inhibition of [3H]clonidine binding Alpha-2 adrenergic receptor of crude rat brain membrane"}}}
{"smiles": "COc1cc2c(cc1OC)C(CCN1CCN(c3ccc(F)cc3)CC1)OCC2", "note": "(stereo unspecified)", "values": [{"measurement": "MAP", "setting": "[1]", "result": 87, "unit": "mmHg"}, {"measurement": "Pressor response", "setting": "[2]", "result": 48, "unit": "mmHg"}, {"measurement": "HR", "setting": "[3]", "result": 417, "unit": "beats min-1"}, {"measurement": "Delta blood pressure", "setting": "[4]", "result": -20, "unit": "mmHg"}, {"measurement": "Pressor response", "setting": "[5]", "result": 16, "unit": "mmHg"}, {"measurement": "Ki", "setting": "[6]", "result": 0.062, "unit": "µM"}]}
